In brackets after ≈: the same amount, converted by molar mass.
Legend:
[1] = target: T1, Enoyl-[acyl-carrier-protein] reductase [NADH] (Mycobacterium tuberculosis) (UniProt P9WGR1); experiment: Inhibition of Mycobacterium tuberculosis recombinant His6-tagged InhA expressed in Escherichia coli BL21(DE3) using 2-trans-decenoyl-CoA as substrate at 10 uM incubated for 2 hrs prior to substrate addition by spectrophotometry
T1 sequence (whole entry): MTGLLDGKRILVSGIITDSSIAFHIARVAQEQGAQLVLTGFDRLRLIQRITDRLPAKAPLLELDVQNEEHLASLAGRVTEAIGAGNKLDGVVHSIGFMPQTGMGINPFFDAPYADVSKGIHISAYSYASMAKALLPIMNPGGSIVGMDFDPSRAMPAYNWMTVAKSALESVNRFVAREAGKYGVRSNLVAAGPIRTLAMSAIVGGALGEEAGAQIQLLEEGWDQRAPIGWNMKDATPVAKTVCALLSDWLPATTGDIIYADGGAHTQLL
Outline: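 His6-InhA expressed in E. coli BL21(DE3) with 0.1 mM IPTG at 18 °C and purified on Ni-NTA. 70 nM enzyme pre-incubated 2 h with inhibitor at 10 µM in 30 mM PIPES, 150 mM NaCl, pH 6.8, 0.5% DMSO, 25 °C. Reaction started with DD-CoA plus NADH and followed at 340 nm. Initial velocity compared with a no-ligand control; triplicate.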

[2] = tested on: Mycobacterium tuberculosis; experiment: Antimicrobial activity against Mycobacterium tuberculosis H37Rv ATCC 27294 after 28 days by two-fold agar dilution method; format: functional; conditions: H37Rv ATCC 27294, 672 h
Outline: (§1)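 Two-fold serial dilutions in Middlebrook 7H11 agar with OADC supplement, final 50 to 0.78 µg/mL. Inoculum from fresh 7H11/OADC slants, adjusted to 1 mg/mL wet weight in 0.05% Tween 80 saline and diluted 10^-2 (~10^7 cfu/mL), spotted onto drug-containing agar tubes. Incubated at 37 °C; MIC is the lowest concentration inhibiting growth, read at 28 days.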

[3] = tested on: Mycobacterium tuberculosis; experiment: Antimicrobial activity against Mycobacterium tuberculosis H37Rv ATCC 27294 after 28 days by two-fold agar dilution method in presence of verapamil; format: functional; conditions: H37Rv ATCC 27294, 672 h; outline: as §1
[4] = tested on: Mycobacterium tuberculosis; experiment: Antimicrobial activity against Mycobacterium tuberculosis H37Rv ATCC 27294 after 28 days by two-fold agar dilution method in presence of piperine; format: functional; conditions: H37Rv ATCC 27294, 672 h; outline: as §1
[5] = Cytotoxicity against mouse RAW264.7 cells at 100 uM after 72 hrs by MTT assay; format: cell-based; conditions: read-out: INH
Outline: (§2)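 RAW 264.7 macrophages exposed to compound for 72 h. Viability read as MTT conversion to formazan with a non-radioactive cell proliferation kit, reported as percentage growth inhibition.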

[6] = Cytotoxicity against mouse RAW264.7 cells at 50 uM after 72 hrs by MTT assay; format: cell-based; conditions: read-out: INH; outline: as §2
[7] = target: T2, Enoyl-[acyl-carrier-protein] reductase [NADH] (Mycobacterium tuberculosis, UniProt P9WGR1); experiment: Inhibition of Mycobacterium tuberculosis recombinant His6-tagged InhA expressed in Escherichia coli BL21(DE3) using 2-trans-decenoyl-CoA as substrate incubated for 2 hrs prior to substrate addition by spectrophotometry
T2 sequence (P9WGR1 whole entry): T1 sequence (whole entry)

SMILES	inhibition [1] [%]	MIC [2] [µM]	MIC [3] [µM]	MIC [4] [µM]	cytotoxicity at 72 h, 100 µM [5] [%]	cytotoxicity at 72 h, 50 µM [6] [%]	IC50 [7] [µM]
O=C(Cn1c(=O)oc2cc(Cl)ccc21)NCc1ccccn1	43.1	39.3 (≈ 12.5 µg/mL)	4.91	4.91	40	36.1	
O=C(Cn1c(=O)oc2ccccc21)NCc1cccs1	26.1	21.7 (≈ 6.25 µg/mL)	10.8	5.41	49.1	23.4	
NNC(=O)c1ccncc1 [ISONIAZID]		0.72 (≈ 0.0987 µg/mL)					
O=C(Cn1c(=O)oc2cc(Cl)ccc21)Nc1ccccc1	28.2	82.6 (≈ 25 µg/mL)	20.6	41.3	20.2	15.8	
O=C(Cn1c(=O)oc2cc([N+](=O)[O-])ccc21)NCc1cccs1	35.7	18.8 (≈ 6.25 µg/mL)	18.8	18.8	41	36.5	
O=C(Cn1c(=O)oc2cc(Cl)ccc21)Nc1ncc([N+](=O)[O-])s1	72.6	17.6 (≈ 6.25 µg/mL)	8.81	17.6	50.6	14.3	6.82
O=C(Cn1c(=O)oc2cc([N+](=O)[O-])ccc21)Nc1ccccc1	46.1	79.8 (≈ 25 µg/mL)	19.9	9.97	26.4	18	
O=C(Cn1c(=O)oc2ccccc21)Nc1cc(Cl)ccc1Cl	19.5						22.1
CC[C@@H](CO)NCCN[C@@H](CC)CO [ETHAMBUTOL]		7.64 (≈ 1.56 µg/mL)					
CO[C@H]1/C=C/O[C@@]2(C)Oc3c(C)c(O)c4c(O)c(c(/C=N/N5CCN(C)CC5)c(O)c4c3C2=O)NC(=O)/C(C)=C\C=C\[C@H](C)[C@H](O)[C@@H](C)[C@@H](O)[C@@H](C)[C@H](OC(C)=O)[C@@H]1C [RIFAMPIN]		0.15 (≈ 0.123 µg/mL)					
O=C(Cn1c(=O)oc2cc(Cl)ccc21)NCc1cccs1	45.6	38.7 (≈ 12.5 µg/mL)	9.64	9.64	53.6	20.3	
O=C(Cn1c(=O)oc2ccccc21)Nc1nc2ccccc2s1	42.1	19.2 (≈ 6.25 µg/mL)	9.6	9.6	59.6	43.5	
O=C(Cn1c(=O)oc2ccccc21)Nc1cccc(Cl)c1	17						> 25
O=C(Cn1c(=O)oc2ccccc21)Nc1nc2ccc([N+](=O)[O-])cc2s1	45.1	33.8 (≈ 12.5 µg/mL)	8.43	4.21	19.2	12.4	
O=C(Cn1c(=O)oc2ccccc21)Nc1ncc([N+](=O)[O-])s1	48.1	78 (≈ 25 µg/mL)	39	19.5	44.6	25	
O=C(Cn1c(=O)oc2ccccc21)NCc1ccco1	30.1	22.9 (≈ 6.25 µg/mL)	22.9	22.9	33.8	32.8	
CC1COc2c(N3CCN(C)CC3)c(F)cc3c(=O)c(C(=O)O)cn1c23 (centres undefined) [OFLOXACIN]		2.16 (≈ 0.781 µg/mL)					
O=C(Cn1c(=O)oc2cc(Cl)ccc21)Nc1nc2ccc([N+](=O)[O-])cc2s1	48.6	30.9 (≈ 12.5 µg/mL)	7.72	7.72	14.2	12.5	
O=C(Cn1c(=O)oc2ccccc21)Nc1ccc(Cl)c(Cl)c1	16.5						> 25
O=C(Cn1c(=O)oc2cc([N+](=O)[O-])ccc21)Nc1ccccn1	15.6	39.8 (≈ 12.5 µg/mL)	19.9	9.94	47.3	38.6	
O=C(Cn1c(=O)oc2cc(Cl)ccc21)Nc1cc(C(F)(F)F)ccc1Cl	40.1	61.7 (≈ 25 µg/mL)	15.4	15.4	12.1	1.61	
O=C(Cn1c(=O)oc2ccccc21)NCc1ccccn1	42.2	88.2 (≈ 25 µg/mL)	22.1	44.1	38.7	37.3	
O=C(Cn1c(=O)oc2cc([N+](=O)[O-])ccc21)Nc1nc2ccc([N+](=O)[O-])cc2s1	51.7	15 (≈ 6.25 µg/mL)	3.75	3.75	39	14.8	
O=C(Cn1c(=O)oc2cc(Cl)ccc21)Nc1ccccn1	51.6	82.3 (≈ 25 µg/mL)	10.3	10.3	43.7	33	
O=C(Cn1c(=O)oc2ccccc21)Nc1cc(C(F)(F)F)ccc1Cl	26.8	67.4 (≈ 25 µg/mL)	33.7	16.9	15.4	12.3	
O=C(Cn1c(=O)oc2ccccc21)Nc1ccccn1	26.1	46.4 (≈ 12.5 µg/mL)	4.64	9.28	28.4	20.2	
O=C(Cn1c(=O)oc2cc(Cl)ccc21)NCc1ccco1	47.5	40.8 (≈ 12.5 µg/mL)	20.4	10.2	50.3	27.8	
O=C(Cn1c(=O)oc2ccccc21)Nc1ccccc1	32.4	46.6 (≈ 12.5 µg/mL)	23.3	23.3	39.8	35.1	
O=C(Cn1c(=O)oc2cc([N+](=O)[O-])ccc21)NCc1ccco1	36.9	78.8 (≈ 25 µg/mL)	39.4	39.4	60.1	26.8	
O=C(Cn1c(=O)oc2cc([N+](=O)[O-])ccc21)Nc1cc(C(F)(F)F)ccc1Cl	32.2	60.1 (≈ 25 µg/mL)	15	30.1	31.6	12.8	

From ChEMBL document CHEMBL3352380, “Development of benzo[d]oxazol-2(3H)-ones derivatives as novel inhibitors of Mycobacterium tuberculosis InhA” (Bioorg Med Chem, 2014)
